Among the data in ChEMBL document CHEMBL1139484, “Design, synthesis, and binding studies of new potent ligands of cannabinoid receptors” (J Med Chem, 2005) are Ki, IC50 and Selectivity ratio values, retold here.

In one experiment the target is Cannabinoid receptor 2 (Homo sapiens, UniProt P34972). Briefly: Displacement of [3H]CP-55940 from human CB2 receptor expressed in COS cells. It counts as cell-based.
A short description of experiment [1]: Inhibition of anandamide membrane transporter in RBL-2H3 cells assessed as [14C]anandamide uptake. It counts as cell-based, Rattus norvegicus. An outline of the steps: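 RBL-2H3 cells incubated with [14C]anandamide (4 µM) for 5 min at 37 °C, with or without varying inhibitor concentrations. Medium extracted with CHCl3/CH3OH (2:1); residual radioactivity taken as measure of uptake. IC50 from fit; mean of 3 experiments.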

The target of experiment [2] is T1, Fatty-acid amide hydrolase 1 (Rattus norvegicus, UniProt P97612).
T1 sequence (P97612 whole entry): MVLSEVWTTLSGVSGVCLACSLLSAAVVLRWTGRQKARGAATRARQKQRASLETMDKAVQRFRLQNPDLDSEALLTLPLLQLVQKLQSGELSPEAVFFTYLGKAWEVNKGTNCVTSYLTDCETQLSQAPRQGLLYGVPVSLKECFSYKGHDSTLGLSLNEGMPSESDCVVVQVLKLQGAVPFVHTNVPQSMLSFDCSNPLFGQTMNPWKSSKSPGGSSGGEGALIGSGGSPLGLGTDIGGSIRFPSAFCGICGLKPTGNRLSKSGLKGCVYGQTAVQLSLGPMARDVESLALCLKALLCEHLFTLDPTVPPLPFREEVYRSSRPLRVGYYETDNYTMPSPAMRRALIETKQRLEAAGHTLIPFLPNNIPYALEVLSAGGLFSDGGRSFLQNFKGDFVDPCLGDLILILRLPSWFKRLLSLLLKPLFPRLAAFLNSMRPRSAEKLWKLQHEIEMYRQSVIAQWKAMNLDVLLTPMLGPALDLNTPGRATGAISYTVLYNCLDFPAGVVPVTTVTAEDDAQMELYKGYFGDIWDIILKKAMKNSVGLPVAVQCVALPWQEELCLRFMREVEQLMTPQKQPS
Briefly: Inhibition of rat brain FAAH assessed as [14C]anandamide hydrolysis. In short, it runs like this:
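Rat brain membranes incubated with [14C]anandamide (6 µM) and increasing compound concentrations in 50 mM Tris-HCl pH 9, 30 min, 37 °C. Mixture extracted with 2 volumes CHCl3/CH3OH (2:1); [14C]ethanolamine in aqueous phase counted by scintillation. IC50 reported; mean of 3 experiments.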

The next experiment deals with Cannabinoid receptor 1 (Homo sapiens, UniProt P21554). The experiment can be described thus: Displacement of [3H]CP-55940 from human CB1 receptor expressed in COS cells. It counts as cell-based.
Sequence of Cannabinoid receptor 1 (P21554 whole entry): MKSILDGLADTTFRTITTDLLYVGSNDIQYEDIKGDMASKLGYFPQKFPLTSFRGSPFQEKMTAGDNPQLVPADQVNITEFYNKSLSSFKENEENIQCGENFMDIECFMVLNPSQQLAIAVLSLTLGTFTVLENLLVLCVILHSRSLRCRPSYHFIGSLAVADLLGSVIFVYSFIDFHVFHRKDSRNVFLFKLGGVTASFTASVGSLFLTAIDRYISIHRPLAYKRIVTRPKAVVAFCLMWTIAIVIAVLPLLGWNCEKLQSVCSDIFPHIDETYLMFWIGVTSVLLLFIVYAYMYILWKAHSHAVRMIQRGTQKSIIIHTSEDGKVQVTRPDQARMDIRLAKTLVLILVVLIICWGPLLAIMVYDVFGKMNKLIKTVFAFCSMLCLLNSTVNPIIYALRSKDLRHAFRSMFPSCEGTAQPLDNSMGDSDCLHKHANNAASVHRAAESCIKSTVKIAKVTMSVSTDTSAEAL
Experiment [3] addresses Cannabinoid receptor (Homo sapiens) (UniProt P34972+P21554). The experiment can be described thus: Selectivity for human CB2 receptor over human CB1 receptor. It counts as protein assay. In short, it runs like this: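 Ratio of Ki values from [3H]CP-55,940 (0.5 nM) displacement on P2 membranes of COS cells transfected with human CB1 or CB2; Ki from IC50 by Cheng-Prusoff, mean of 3 experiments.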

Sequence of Cannabinoid receptor 2 (P34972 whole entry): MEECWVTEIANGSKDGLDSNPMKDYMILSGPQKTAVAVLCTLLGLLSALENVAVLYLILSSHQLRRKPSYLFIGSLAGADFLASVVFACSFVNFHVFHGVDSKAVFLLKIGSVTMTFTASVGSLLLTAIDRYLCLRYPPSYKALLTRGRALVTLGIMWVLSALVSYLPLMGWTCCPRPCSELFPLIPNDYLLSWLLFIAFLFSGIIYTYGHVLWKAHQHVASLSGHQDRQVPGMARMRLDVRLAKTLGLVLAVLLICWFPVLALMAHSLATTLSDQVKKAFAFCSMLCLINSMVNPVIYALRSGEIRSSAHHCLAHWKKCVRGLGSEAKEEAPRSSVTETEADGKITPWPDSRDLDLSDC
Sequence of Cannabinoid receptor (Homo sapiens) (P21554 whole entry, looked up): as the sequence (P21554 whole entry) above
Sequence of Cannabinoid receptor (Homo sapiens) (P34972 whole entry, looked up): as the sequence (P34972 whole entry) above

In turn, `CCCCCCc1ccc(O)cc1OCCCCCC(=O)NCCO` came in with a Ki at Cannabinoid receptor 2 greater than 10 µM.

In turn, `O=C(CCCCCCCCCCCCCCCOc1cccc(O)c1)Nc1ccc(O)cc1` showed a Ki on Cannabinoid receptor 2 of 10 µM. In the case of `CCCCCCCCCCCCCCCc1cccc(OCCCCCC(=O)Nc2ccc(O)cc2)c1`, the IC50 in experiment [1] was greater than 25 µM. As to `CCCCCCc1ccc(O)cc1OCCCCCCCCCCC(=O)NC1CC1`, the IC50 is greater than 25 µM in experiment [2] and 13 µM in experiment [1]. The compound `CCCCCCc1ccc(OCCCCCCCCCCC(=O)NC2CC2)cc1O` had a Ki on Cannabinoid receptor 1 greater than 10 µM. In experiment [3], the Selectivity ratio was determined as 26. In addition, the IC50 in experiment [1] was greater than 25 µM.

The compound `CCCCCCc1ccc(OCCCCCCCCCCC(=O)NCCO)cc1O` yielded a Ki on Cannabinoid receptor 1 greater than 10 µM. In the case of `CCCCCCc1ccc(OCCCCCCCCCCC(=O)Nc2ccc(O)cc2)cc1O`, the IC50 in experiment [1] is greater than 25 µM. On Cannabinoid receptor 2, this compound registered a Ki greater than 10 µM. On to `CCCCCc1cc(O)cc(OCCCCCCCCCCC(=O)NCCO)c1`, for which the IC50 in experiment [1] turned out to be 25 µM. At Cannabinoid receptor 1, `CCCCCc1cc(O)cc(OCCCCCCCCCCCCCCCC(=O)NC2CC2)c1` displayed a Ki greater than 10 µM. Compound `O=C(CCCCCCCCCCOc1cccc(O)c1)NC1CC1` had a Ki on Cannabinoid receptor 1 greater than 10 µM. As to `CCCCCCCCCCCCCCCc1cccc(OCCCCCC(=O)NCCO)c1`, the IC50 in experiment [1] was greater than 25 µM. As to `CCCCCCc1ccc(OCCCCCCCCCCCCCCCC(=O)Nc2ccc(O)cc2)cc1O`, the Ki at Cannabinoid receptor 1 was greater than 10 µM. Still for that read-out and setting: the same measure for `CCCCCc1cc(O)cc(OCCCCCCCCCCCCCCCC(=O)Nc2ccc(O)cc2)c1`: greater than 10 µM. As for `CCCCCc1cc(O)cc(OCCCCCCCCCCC(=O)NC2CC2)c1`, in experiment [1], the IC50 is 17 µM. Regarding `CCCCCCc1ccc(O)cc1OCCCCCCCCCCC(=O)Nc1ccc(O)cc1`, the IC50 in experiment [1] is greater than 25 µM. For `O=C(CCCCCCCCCCCCCCCOc1cccc(O)c1)NCCO`, the Ki at Cannabinoid receptor 1 is greater than 10 µM. Consider `CCCCCCc1ccc(O)cc1OCCCCCCCCCCC(=O)NCCO`, for which the IC50 in experiment [1] was greater than 25 µM.

On Cannabinoid receptor 2, `O=C(CCCCCCCCCCOc1cccc(O)c1)Nc1ccc(O)cc1` showed a Ki greater than 10 µM.

With `O=C(CCCCCCCCCCOc1cccc(O)c1)NCCO`, the Ki on Cannabinoid receptor 1 is greater than 10 µM.
